Positions count from the first letter of the chain named.
Assays:
Settings in all cases: stereoisomer not certain
OR7G2 = tested on: T1, OR7G2
T1 sequence (whole entry): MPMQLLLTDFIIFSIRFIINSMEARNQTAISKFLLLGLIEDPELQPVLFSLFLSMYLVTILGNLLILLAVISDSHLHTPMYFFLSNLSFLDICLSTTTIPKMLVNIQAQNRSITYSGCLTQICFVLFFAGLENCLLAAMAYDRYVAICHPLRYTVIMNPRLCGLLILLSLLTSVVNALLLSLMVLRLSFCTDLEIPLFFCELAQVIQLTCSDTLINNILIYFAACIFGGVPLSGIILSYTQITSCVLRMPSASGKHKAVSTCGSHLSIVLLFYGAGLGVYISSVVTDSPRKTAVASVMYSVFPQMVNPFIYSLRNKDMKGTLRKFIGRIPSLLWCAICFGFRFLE
Outline: (§1)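 Each receptor–molecule pair is labelled responsive or non-responsive (inactive) according to whether the original authors judged the measured signal statistically different from baseline. The data were taken from the main text and supplementary material of published papers and checked for typos and inconsistencies. Assay methods differed by source, with transient luciferase assays in mammalian cell lines being common.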

OR7G3 (Homo sapiens) = biological target: T2, OR7G3 (Homo sapiens) (UniProt Q8NG95)
T2 sequence (whole entry): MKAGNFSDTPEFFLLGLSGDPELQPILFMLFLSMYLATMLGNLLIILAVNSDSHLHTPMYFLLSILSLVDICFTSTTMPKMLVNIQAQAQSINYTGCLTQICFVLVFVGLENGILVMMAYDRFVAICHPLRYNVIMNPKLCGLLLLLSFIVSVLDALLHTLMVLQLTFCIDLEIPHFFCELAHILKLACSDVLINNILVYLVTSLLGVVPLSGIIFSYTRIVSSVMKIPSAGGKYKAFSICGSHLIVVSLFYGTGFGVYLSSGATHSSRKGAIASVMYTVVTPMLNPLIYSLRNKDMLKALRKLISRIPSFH
Outline: as §1

OR7G3 M29V = tested on: T3, OR7G3 M29V
T3 sequence (whole entry): T2 sequence (whole entry) with M29V
Outline: as §1

OR8A1 (Homo sapiens) = biological target: T4, OR8A1 (Homo sapiens) (UniProt Q8NGG7)
T4 sequence (whole entry): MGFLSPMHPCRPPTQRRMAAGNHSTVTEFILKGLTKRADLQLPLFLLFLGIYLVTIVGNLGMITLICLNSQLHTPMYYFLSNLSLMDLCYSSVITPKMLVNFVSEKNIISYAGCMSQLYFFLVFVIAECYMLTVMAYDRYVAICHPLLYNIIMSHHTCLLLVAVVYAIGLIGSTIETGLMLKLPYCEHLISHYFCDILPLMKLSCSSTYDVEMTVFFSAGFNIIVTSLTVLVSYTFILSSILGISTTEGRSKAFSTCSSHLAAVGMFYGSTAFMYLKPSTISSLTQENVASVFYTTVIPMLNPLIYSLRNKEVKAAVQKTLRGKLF
Outline: as §1

OR8B12 (Homo sapiens) = biological target: T5, OR8B12 (Homo sapiens) (UniProt Q8NGG6)
T5 sequence (whole entry): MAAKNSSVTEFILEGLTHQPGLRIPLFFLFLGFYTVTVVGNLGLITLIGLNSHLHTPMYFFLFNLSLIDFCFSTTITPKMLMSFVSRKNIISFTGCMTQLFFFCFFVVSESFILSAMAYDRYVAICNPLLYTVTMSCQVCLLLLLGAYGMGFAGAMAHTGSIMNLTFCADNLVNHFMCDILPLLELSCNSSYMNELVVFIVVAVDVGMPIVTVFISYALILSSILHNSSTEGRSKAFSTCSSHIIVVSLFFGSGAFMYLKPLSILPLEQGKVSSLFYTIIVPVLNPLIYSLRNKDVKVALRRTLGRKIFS
Outline: as §1

OR8B2 (Homo sapiens) = biological target: T6, OR8B2 (Homo sapiens) (UniProt Q96RD0)
T6 sequence (whole entry): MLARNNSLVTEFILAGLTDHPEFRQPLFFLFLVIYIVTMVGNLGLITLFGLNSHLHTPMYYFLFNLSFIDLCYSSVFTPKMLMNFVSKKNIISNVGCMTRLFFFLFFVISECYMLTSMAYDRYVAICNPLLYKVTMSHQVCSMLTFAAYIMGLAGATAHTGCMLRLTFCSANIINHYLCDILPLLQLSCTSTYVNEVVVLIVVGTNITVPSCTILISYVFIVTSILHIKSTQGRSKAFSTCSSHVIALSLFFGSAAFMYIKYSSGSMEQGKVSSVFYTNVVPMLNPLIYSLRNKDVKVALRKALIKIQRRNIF
Outline: as §1

OR8B2 L164F = tested on: T7, OR8B2 L164F
T7 sequence (whole entry): T6 sequence (whole entry) with L164F
Outline: as §1

OR8B2 S273F = tested on: T8, OR8B2 S273F
T8 sequence (whole entry): T6 sequence (whole entry) with S273F
Outline: as §1

OR8B3 (Homo sapiens) = biological target: T9, OR8B3 (Homo sapiens) (UniProt Q8NGG8)
T9 sequence (whole entry): T6 sequence (whole entry) with R24Q, I34V, T47I, N94Y, R100Q, T205I, T208M
Outline: as §1

OR8B3 H20R Q24R M114I = tested on: T10, OR8B3 H20R Q24R M114I
T10 sequence (whole entry): T6 sequence (whole entry) with H20R, I34V, T47I, N94Y, R100Q, M114I, T205I, T208M
Outline: as §1

OR8B3 H20R Q24R Y113H = tested on: T11, OR8B3 H20R Q24R Y113H
T11 sequence (whole entry): T6 sequence (whole entry) with H20R, I34V, T47I, N94Y, R100Q, Y113H, T205I, T208M
Outline: as §1

OR8B3 H20R Q24R = tested on: T12, OR8B3 H20R Q24R
T12 sequence (whole entry): T6 sequence (whole entry) with H20R, I34V, T47I, N94Y, R100Q, T205I, T208M
Outline: as §1

OR8B4 (Homo sapiens) = biological target: T13, OR8B4 (Homo sapiens) (UniProt Q96RC9)
T13 sequence (whole entry): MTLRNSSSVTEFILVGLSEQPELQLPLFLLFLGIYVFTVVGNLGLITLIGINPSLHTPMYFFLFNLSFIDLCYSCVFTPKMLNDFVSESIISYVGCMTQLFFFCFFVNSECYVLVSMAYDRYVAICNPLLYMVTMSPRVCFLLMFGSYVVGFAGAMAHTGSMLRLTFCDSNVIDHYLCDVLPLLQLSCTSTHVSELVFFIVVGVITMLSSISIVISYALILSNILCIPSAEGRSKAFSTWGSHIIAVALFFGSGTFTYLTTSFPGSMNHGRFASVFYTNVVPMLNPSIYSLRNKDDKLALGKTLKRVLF
Outline: as §1

OR8B4 = tested on: T14, OR8B4
T14 sequence (whole entry): T13 sequence (whole entry) with E22G
Outline: as §1

OR8B8 (Homo sapiens) = biological target: T15, OR8B8 (Homo sapiens) (UniProt Q15620)
T15 sequence (whole entry): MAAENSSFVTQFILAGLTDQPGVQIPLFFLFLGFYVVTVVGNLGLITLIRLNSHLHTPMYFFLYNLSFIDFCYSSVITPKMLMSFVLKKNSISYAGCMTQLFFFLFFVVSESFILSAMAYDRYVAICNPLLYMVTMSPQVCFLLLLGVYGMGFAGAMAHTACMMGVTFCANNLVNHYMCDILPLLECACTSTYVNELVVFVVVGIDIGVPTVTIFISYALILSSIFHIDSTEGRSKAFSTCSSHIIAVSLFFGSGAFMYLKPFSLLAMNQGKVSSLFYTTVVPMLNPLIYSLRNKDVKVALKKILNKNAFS
Outline: as §1

OR8B8 L101P = tested on: T16, OR8B8 L101P
T16 sequence (whole entry): T15 sequence (whole entry) with L101P
Outline: as §1

OR8D1 (Homo sapiens) = biological target: T17, OR8D1 (Homo sapiens) (UniProt Q8WZ84)
T17 sequence (whole entry): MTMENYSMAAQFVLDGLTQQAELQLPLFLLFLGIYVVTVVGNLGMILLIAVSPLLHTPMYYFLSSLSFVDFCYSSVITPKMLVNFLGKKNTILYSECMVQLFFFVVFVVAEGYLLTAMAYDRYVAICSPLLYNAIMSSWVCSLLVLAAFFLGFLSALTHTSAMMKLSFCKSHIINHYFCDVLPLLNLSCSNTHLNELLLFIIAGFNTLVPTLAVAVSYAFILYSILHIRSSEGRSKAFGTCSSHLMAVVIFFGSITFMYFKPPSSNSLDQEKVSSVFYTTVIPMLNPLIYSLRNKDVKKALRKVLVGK
Outline: as §1

OR8D1 C127G L194P = tested on: T18, OR8D1 C127G L194P
T18 sequence (whole entry): T17 sequence (whole entry) with C127G, L194P
Outline: as §1

OR8D1 L194P = tested on: T19, OR8D1 L194P
T19 sequence (whole entry): T17 sequence (whole entry) with L194P
Outline: as §1

OR7G2 (Homo sapiens) = biological target: T20, OR7G2 (Homo sapiens) (UniProt Q8NG99)
T20 sequence (whole entry): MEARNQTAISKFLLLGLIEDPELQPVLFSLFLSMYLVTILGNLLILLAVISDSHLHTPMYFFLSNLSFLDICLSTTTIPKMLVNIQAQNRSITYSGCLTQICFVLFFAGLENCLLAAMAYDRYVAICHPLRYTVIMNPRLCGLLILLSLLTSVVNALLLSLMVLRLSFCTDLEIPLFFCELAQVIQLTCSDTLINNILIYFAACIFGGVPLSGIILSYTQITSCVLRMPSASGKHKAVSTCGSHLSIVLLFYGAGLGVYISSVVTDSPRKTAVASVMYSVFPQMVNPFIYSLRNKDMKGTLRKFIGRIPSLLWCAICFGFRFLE
Outline: as §1

Measured: odorant receptor agonist call

CCC1OC(=O)C(O)=C1C (stereo unspecified)
active: OR8D1 (Homo sapiens)
not listed: OR7G2 (Homo sapiens)
inactive: all other assays above

CC(CO)CS (stereo unspecified)
inactive: OR7G2 (Homo sapiens) | OR7G3 (Homo sapiens) | OR8A1 (Homo sapiens) | OR8B12 (Homo sapiens) | OR8B2 (Homo sapiens) | OR8B3 (Homo sapiens) | OR8B4 (Homo sapiens) | OR8B8 (Homo sapiens) | OR8D1 (Homo sapiens)

CCCC(S)CCO (stereo unspecified)
inactive: OR8D1 (Homo sapiens)

CCCCCC(=O)C(C)C(C)=O (stereo unspecified)
inactive: OR7G2 (Homo sapiens) | OR7G3 (Homo sapiens) | OR8A1 (Homo sapiens) | OR8B12 (Homo sapiens) | OR8B2 (Homo sapiens) | OR8B3 (Homo sapiens) | OR8B4 (Homo sapiens) | OR8B8 (Homo sapiens) | OR8D1 (Homo sapiens)

CC1=C(O)C(=O)OC1C (stereo unspecified)
active: OR8D1 (Homo sapiens)
not listed: OR7G2 (Homo sapiens)
inactive: all other assays above

Cc1c[nH]c2ccccc12
inactive: OR8D1 (Homo sapiens)

CC(=O)C=CC1=C(C)CCCC1(C)C
inactive: OR8D1 (Homo sapiens)

Cc1ccc(C(C)C)cc1
inactive: OR8D1 (Homo sapiens)

C=C1CCC2(C(C)C)CC12 (stereo unspecified)
inactive: OR8D1 (Homo sapiens)

— the M2OR odorant receptor database
